How the values were obtained:
[1] = test system: Plasmodium falciparum; assay: Antimalarial activity against chloroquine-resistant Plasmodium falciparum W2 by pLDH assay; format: functional, organism-based
In short: (§1)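 P. falciparum clones D10 (CQ-sensitive, moderately mefloquine-resistant) and W2 (CQ-resistant, mefloquine-susceptible) kept in human A+ RBCs in RPMI 1640 with 10% A+ plasma, HEPES and glutamine under 1% O2/5% CO2/94% N2. Asynchronous cultures (1-1.5% parasitemia, 1% hematocrit) exposed to serial dilutions (DMSO <1% final) for 72 h at 37 °C. Parasite LDH read at OD650. IC50 reported as mean ± SD of four experiments in triplicate.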

[2] = test system: Plasmodium falciparum; assay: Antimalarial activity against chloroquine-sensitive Plasmodium falciparum D10 by pLDH assay; format: functional, organism-based; in short: as §1

Row | SMILES | IC50 [1] [nM] | IC50 [2] [nM]
1 | CC[C@H](C[C@@]1(C)C[C@@H](CC)[C@@H](CC(=O)OC)OO1)[C@H]1O[C@@H]1CC | 500 | 1050
2 | CC/C=C/[C@H](CC)C[C@@]1(C)C[C@@H](CC)[C@@H](CCOC(C)=O)OO1 | 460 | 840
3 | CC[C@H](C[C@@]1(C)C[C@@H](CC)[C@@H](CC(=O)OC)OO1)C(=O)OC | 780 | 850
4 | CC[C@H](C[C@@]1(C)C[C@@H](CC)[C@@H](CC(=O)OC)OO1)[C@@H]1O[C@H]1CC | 700 | 1200
5 | CC/C=C/[C@H](CC)C[C@@]1(C)C[C@@H](CC)[C@@H](CCOC)OO1 | 410 | 740
6 | CC[C@H](C[C@@]1(C)C[C@@H](CC)[C@@H](CC(=O)OC)OO1)C(=O)O | 1230 | 1200
7 | CC/C=C/[C@H](CC)C[C@@]1(C)C[C@@H](CC)[C@@H](CCO)OO1 | 480 | 830
8 | C[C@@H]1CC[C@H]2[C@@H](C)C(=O)O[C@@H]3O[C@@]4(C)CC[C@@H]1[C@]32OO4 [ARTEMISININ] | 9 | 13
9 | CC/C=C/[C@H](CC)C[C@@]1(C)C[C@@H](CC)[C@@H](CC(=O)OC)OO1 [PLAKORTIN] | 410 | 870

From ChEMBL document CHEMBL1137345, “Endoperoxide derivatives from marine organisms: 1,2-dioxanes of the plakortin family as novel antimalarial agents” (J Med Chem, 2006)
